Experimental data as given in ChEMBL document CHEMBL1122273, “5-sulfamoylorthanilic acids, a sulfonamide series with salidiuretic activity” (J Med Chem, 1983).
Calls of active or inactive are those of the source. The rule behind the calls is not given here.

Columns and labels:
Rattus norvegicus [1] = organism: Rattus norvegicus; assay: Diuretic activity in the rats, determined by a modified Lipschitz test; type: functional, Urine
Method in brief: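 Modified Lipschitz test: rats deprived of water 24 h, grouped in threes of similar weight in diuresis funnels. Oral dose of 50 mg/kg, suspended in 2% starch solution, by stomach tube.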

Canis familiaris [2] = assay: Diuretic activity in the dog (2 animals/dose) at (dose 1.56 mg/Kg), when administered perorally; type: functional, Canis lupus familiaris, Urine
Method in brief: (§1)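 Trained male beagles, fasted 24 h with tap water ad libitum. Bladder emptied by catheter, then 20 mL/kg tap water by stomach tube, with 4 mL/kg water at each hourly catheterization up to 8 h. The first 2 h of urine served as control. Oral dosing came after the second catheterization, and 1–6 h urine was pooled. Na⁺ and K⁺ were measured by flame photometry, Cl⁻ argentometrically, in mequiv/kg.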

[3] = It is the ratio, measured as saluretic activity in the dog as concentration of Na+ in urinary excretion (dose 6.25 mg/Kg, perorally) to that of K; type: functional, Urine; method in brief: as §1
[4] = It is the ratio, measured as saluretic activity in the dog as concentration of Cl- in urinary excretion (dose 6.25 mg/Kg, perorally) to that of (Na+)+(K+); type: functional, Urine; method in brief: as §1
Canis familiaris [5] = assay: Saluretic activity in the dog measured as concentration of K+ in urinary excretion (2 animals/dose) at (dose 0.4 mg/Kg, perorally); type: functional, Canis lupus familiaris, Urine
Method in brief: (§2)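 Male beagles trained to the procedures, food withdrawn 24 h before, tap water ad libitum. Bladder emptied by catheter, then 20 mL/kg tap water by stomach tube, plus 4 mL/kg orally at each hourly catheterization up to 8 h. The first 2 h of urine served as control. Compound given orally after the second catheterization. Urine from 1–6 h post-dose pooled; Na⁺ and K⁺ by flame photometry, Cl⁻ argentometrically, in mequiv/kg.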

[6] = It is the ratio, measured as saluretic activity in the dog as concentration of Na+ in urinary excretion (dose 0.4 mg/Kg, perorally) to that of K; type: functional, Urine; method in brief: as §1
Canis familiaris [7] = assay: Saluretic activity in the dog measured as concentration of Cl - in urinary excretion (2 animals/dose) at (1.56 mg/Kg, perorally); type: functional, Canis lupus familiaris, Urine; method in brief: as §2
Canis familiaris [8] = assay: Saluretic activity in the dog measured as concentration of Cl - in urinary excretion (2 animals/dose) at (dose 0.4 mg/Kg, perorally); type: functional, Canis lupus familiaris, Urine; method in brief: as §2
[9] = It is the ratio, measured as saluretic activity in the dog as concentration of Na+ in urinary excretion (dose 1.56 mg/Kg, perorally) to that of K; type: functional, Urine; method in brief: as §1
Rattus norvegicus [10] = organism: Rattus norvegicus; assay: Saluretic activity in the rat measured as concentration of chloride in urine; type: functional
Method in brief: (§3)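 Rats deprived of food 24 h, water ad libitum, dosed 50 mg/kg by stomach tube as suspension in 2% starch, no extra water load. Groups of three in diuresis funnels; urine over first 5 h collected. Na⁺ and K⁺ by flame photometry, Cl⁻ argentometrically; expressed as mequiv/kg.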

Canis familiaris [11] = assay: Saluretic activity in the dog measured as concentration of Cl - in urinary excretion (2 animals/dose) at (dose 6.25 mg/Kg, perorally); type: functional, Canis lupus familiaris, Urine; method in brief: as §2
[12] = It is the ratio, measured as saluretic activity in the dog as concentration of Cl- in urinary excretion (dose 0.4 mg/kg perorally) to that of (Na+)+(K+); type: functional, Urine; conditions: route oral; method in brief: as §1
Canis familiaris [13] = assay: Saluretic activity in the dog measured as concentration of K+ in urinary excretion (2 animals/dose) at (dose 1.56 mg/Kg, perorally); type: functional, Canis lupus familiaris, Urine; method in brief: as §2
Rattus norvegicus [14] = organism: Rattus norvegicus; assay: Saluretic activity in the rat measured as concentration of Na+ in urine; type: functional; method in brief: as §3
Canis familiaris [15] = assay: Saluretic activity in the dog measured as concentration of Na+ in urinary excretion (2 animals/dose) at (dose 6.25 mg/Kg, perorally); type: functional, Canis lupus familiaris, Urine
Method in brief: (§4)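 Male beagles trained to rest on a table and to accept stomach tube and catheter. Food withdrawn 24 h before, tap water ad libitum. Bladder emptied by catheter, then 20 mL/kg tap water by stomach tube. Catheterized hourly up to 8 h with 4 mL/kg water orally each time; first 2 h urine served as control. Oral dosing after second catheterization. Pooled 1–6 h urine; Na⁺/K⁺ by flame photometry, Cl⁻ argentometrically.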

Canis familiaris [16] = assay: Diuretic activity in the dog (2 animals/dose) at (dose 0.4 mg/Kg), when administered perorally; type: functional, Canis lupus familiaris, Urine; method in brief: as §1
Canis familiaris [17] = assay: Diuretic activity in the dog (2 animals/dose) at (dose 6.25 mg/Kg), when administered perorally; type: functional, Canis lupus familiaris, Urine; method in brief: as §1
[18] = It is the ratio, measured as saluretic activity in the dog as concentration of Cl- in urinary excretion ( perorally) to that (Na++K+)
Canis familiaris [19] = assay: Saluretic activity in the dog measured as concentration of K+ in urinary excretion (2 animals/dose) at (dose 6.25 mg/Kg, perorally); type: functional, Canis lupus familiaris, Urine; method in brief: as §4
Canis familiaris [20] = assay: Saluretic activity in the dog measured as concentration of Na+ in urinary excretion (2 animals/dose) at (dose 1.56 mg/Kg, perorally); type: functional, Canis lupus familiaris, Urine; method in brief: as §4
Canis familiaris [21] = assay: Saluretic activity in the dog measured as concentration of Na+ in urinary excretion (2 animals/dose) at (dose 0.4 mg/Kg, perorally); type: functional, Canis lupus familiaris, Urine; method in brief: as §4
Rattus norvegicus [22] = organism: Rattus norvegicus; assay: Saluretic activity in the rat measured as concentration of K+ in urine; type: functional; method in brief: as §3
Rattus norvegicus [23] = assay: Salidiuretic activity on the basis of the 50 mg/kg perorally rat assay; Compound was highly active; type: functional, organism-based; parameters: dose 50 mg/kg; conditions: Urine
Canis familiaris [24] = assay: Salidiuretic activity on the basis of the 1.56 mg/Kg perorally dog assay; Compound was highly active; type: functional, organism-based; conditions: Canis lupus familiaris; Urine
Canis familiaris [25] = assay: Sailuric activity in the dog measured as concentration of K+ in urinary excretion (2 animals/dose) at (dose 1.56 mg/Kg, po); type: functional, Canis lupus familiaris, Urine; method in brief: as §2
[26] = It is the ratio, measured as saluretic activity in the dog as concentration of Cl- in urinary excretion (dose 1.56 mg/Kg, perorally) to that of (Na+)+(K+); type: functional, Urine; method in brief: as §1
Canis familiaris [27] = assay: Sailuric activity in the dog measured as concentration of Cl - in urinary excretion (2 animals/dose) at (dose 1.56 mg/Kg, po); type: functional, Canis lupus familiaris, Urine; method in brief: as §2
Rattus norvegicus [28] = assay: Salidiuretic activity on the basis of the 50 mg/kg po rat assay; Compound is found to be modetately active; type: functional, organism-based; parameters: dose 50 mg/kg; conditions: Urine
Canis familiaris [29] = assay: Salidiuretic activity on the basis of the 1.56 mg/Kg po dog assay; compound is found to be active; type: functional, organism-based; conditions: Canis lupus familiaris; Urine
Canis familiaris [30] = assay: Saluretic activity in the dog measured as concentration of Na+ in urinary excretion (2 animals/dose) at (dose 1.56 mg/Kg, po); type: functional, Canis lupus familiaris, Urine; method in brief: as §4
[31] = It is the ratio, measured as saluretic activity in the dog as concentration of Na+ in urinary excretion (dose 1.56 mg/Kg, po) to that of K; type: functional, Urine; method in brief: as §1
[32] = It is the ratio, measured as saluretic activity in the dog as concentration of Cl- in urinary excretion (dose 1.56 mg/Kg, po) to that of (Na+)+(K+); type: functional, Urine; method in brief: as §1
Canis familiaris [33] = assay: Saluretic activity in the dog measured as concentration of K+ in urinary excretion (2 animals/dose) (dose 1.56 mg/kg, p.o.); type: functional, Canis lupus familiaris, Urine; conditions: route oral; method in brief: as §2
Canis familiaris [34] = assay: Saluretic activity in the dog measured as concentration of Cl - in urinary excretion (2 animals/dose) at (dose 1.56 mg/Kg, po); type: functional, Canis lupus familiaris, Urine; method in brief: as §2

## NS(=O)(=O)c1cc(S(=O)(=O)[O-])c(NCc2ccco2)cc1Cl.[Na+]
Rattus norvegicus [1]
  Diuretic activity: 2.8 mL/kg
Canis familiaris [2]
  Diuretic activity: 42.4 ml kg-1 6hr-1
[3]
  Ratio: 5.6
[4]
  Ratio: 0.9
Canis familiaris [5]
  Saluretic activity: 0.19 m equiv 6hr-1 kg-1
[6]
  Ratio: 2.3
Canis familiaris [7]
  Concentration of Cl-: 3.24 m equiv 6hr-1 kg-1
Canis familiaris [8]
  Saluretic activity: 0.69 m equiv 6hr-1 kg-1
[9]
  Ratio: 4.9
Rattus norvegicus [10]
  Saluretic activity: 8.3 m equiv 5hr-1 kg-1
Canis familiaris [11]
  Saldiuretic activity: 4.74 m equiv 6hr-1 kg-1
[12]
  Ratio: 1.1
Canis familiaris [13]
  Saluretic activity: 0.53 m equiv 6hr-1 kg-1
Rattus norvegicus [14]
  Saluretic activity: 7.1 m equiv 5hr-1 kg-1
Canis familiaris [15]
  Saluretic activity: 4.36 m equiv 6hr-1 kg-1
Canis familiaris [16]
  Diuretic activity: 37 ml kg-1 6hr-1
Canis familiaris [17]
  Diuretic activity: 66.5 ml kg-1 6hr-1
[18]
  Ratio: 1
Canis familiaris [19]
  Saldiuretic activity: 0.78 m equiv 6hr-1 kg-1
Canis familiaris [20]
  Saluretic activity: 2.61 m equiv 6hr-1 kg-1
Canis familiaris [21]
  Saluretic activity: 0.45 m equiv 6hr-1 kg-1
Rattus norvegicus [22]
  Saluretic activity: 2.3 m equiv 5hr-1 kg-1

## CN(c1ccccc1)c1cc(NCc2ccco2)c(S(=O)(=O)O)cc1S(N)(=O)=O
Rattus norvegicus [23]
  Saldiuretic activity: Active
Canis familiaris [24]
  Saldiuretic activity: Active

## NCc1ccccc1.NS(=O)(=O)c1cc(S(=O)(=O)O)c(NCc2ccccc2)cc1Cl
Rattus norvegicus [1]
  Diuretic activity: 1.4 mL/kg
Canis familiaris [2]
  Diuretic activity: 40.4 ml kg-1 6hr-1
Canis familiaris [25]
  Saluretic activity: 0.35 m equiv 6hr-1 kg-1
[26]
  Ratio: 1.05
[9]
  Ratio: 4.7
Rattus norvegicus [10]
  Saluretic activity: 1.2 m equiv 5hr-1 kg-1
Canis familiaris [27]
  Saldiuretic activity: 2.07 m equiv 6hr-1 kg-1
Rattus norvegicus [14]
  Saluretic activity: 1.4 m equiv 5hr-1 kg-1
Rattus norvegicus [28]
  Saldiuretic activity: Weak activity
Canis familiaris [29]
  Saldiuretic activity: Active
Canis familiaris [20]
  Saluretic activity: 1.65 m equiv 6hr-1 kg-1
Rattus norvegicus [22]
  Saluretic activity: 1.4 m equiv 5hr-1 kg-1

## CCCC[S+]([O-])c1cc(NCc2ccco2)c(S(=O)(=O)[O-])cc1S(N)(=O)=O.[Na+] (stereo unspecified)
Rattus norvegicus [1]
  Diuretic activity: 1 mL/kg
Canis familiaris [2]
  Diuretic activity: 34.9 ml kg-1 6hr-1
Canis familiaris [30]
  Saluretic activity: 0.89 m equiv 6hr-1 kg-1
[31]
  Ratio: 3
Rattus norvegicus [10]
  Saluretic activity: 1.4 m equiv 5hr-1 kg-1
[32]
  Ratio: 1
Rattus norvegicus [14]
  Saluretic activity: 0.9 m equiv 5hr-1 kg-1
Canis familiaris [33]
  Saldiuretic activity: 0.35 (m equiv) 6hr-1 kg-1
Canis familiaris [34]
  Saldiuretic activity: 1.43 m equiv 6hr-1 kg-1
Rattus norvegicus [22]
  Saluretic activity: 1 m equiv 5hr-1 kg-1
